Experimental data published in ChEMBL document CHEMBL1136010, “Synthesis and evaluation of indenopyrazoles as cyclin-dependent kinase inhibitors. 3. Structure activity relationships at C3(1,2)” (J Med Chem, 2002).
pEC50, pIC50: −log10 of the molar value.

How the values were obtained:
[1] = molecular target: Cyclin-dependent kinase 2/cyclin E (Homo sapiens, UniProt P24941); assay: Inhibitory concentration against Cyclin-dependent kinase 2-cyclin E; assay type: protein-complex assay
[2] = molecular target: Cyclin-dependent kinase 4/cyclin D1 (Homo sapiens, UniProt P11802); assay: Inhibitory concentration against Cyclin-dependent kinase 4-cyclin D1; assay type: protein-complex assay
Summary of the method: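 CDK4/cyclin D1 came from extracts of insect cells dually infected with baculovirus vectors. Reactions were started with 4 units of enzyme, run 15 min at room temperature, and stopped with EDTA. Product was captured on GSH-Sepharose and counted by scintillation.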

HCT-116 = assay: Inhibition of HCT116 colon carcinoma cell proliferation; assay type: functional, cell-based; conditions: Homo sapiens
Summary of the method: (§1)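 SRB colorimetric growth assay. Exponentially growing cells were seeded so they would undergo 3-5 doublings before reaching 85% confluence. Graded compound concentrations were added 18 h later, and cells were incubated 5 days at 37 °C in 5% CO2. Cells were fixed with cold TCA for 1 h at 4 °C, stained with 0.4% SRB in 1% acetic acid, solubilized in 10 mM Tris base, and OD read at 570 nm.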

MIA PaCa-2 = assay: Inhibition of MiaPaCa2 cell proliferation; assay type: functional, cell-based; conditions: Homo sapiens; summary of the method: as §1
B16 = assay: Inhibitory activity against B16-F1 cell line; assay type: functional, cell-based; conditions: Mus musculus
Protein kinase C (PKC) = assay: Inhibition of Protein kinase C; assay type: protein assay
[3] = molecular target: cAMP-dependent protein kinase (PKA) (Homo sapiens, UniProt P22694+P17612+P22612); assay: Inhibition of Protein kinase A (PKA); assay type: protein assay
PC-3 = assay: Inhibition of PC3 cell proliferation; assay type: functional, cell-based; conditions: Homo sapiens; summary of the method: as §1
[4] = molecular target: Tyrosine-protein kinase ABL1 (Homo sapiens, UniProt P00519); assay: Inhibition of c-Abl tyrosine kinase
AG1523 = assay: Effective concentration against normal human fibroblast cell line AG1523; assay type: functional, cell-based
Summary of the method: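 Normal human foreskin fibroblasts AG1523 were seeded at a density giving confluence and contact inhibition of growth. Graded compound concentrations were added 18 h later, and cells were incubated 6 days at 37 °C in 5% CO2. Death effects were scored by SRB colorimetry: cold TCA fixation, 0.4% SRB stain, Tris base solubilization, OD at 570 nm.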

[5] = molecular target: Cyclin-dependent kinase 1/cyclin B (Homo sapiens, UniProt P06493); assay: Inhibition of Cyclin-dependent kinase 1-cyclin B; assay type: protein-complex assay
HT-29 = assay: Inhibition of HT-29 cell proliferation; assay type: functional, cell-based; conditions: Homo sapiens; summary of the method: as §1
NCI-H460 = assay: Inhibition of NCI-H460 cell proliferation; assay type: functional, cell-based; conditions: Homo sapiens; summary of the method: as §1
HT-1080 = assay: Inhibition of HT1080 cell proliferation; assay type: functional, cell-based; conditions: Homo sapiens; summary of the method: as §1

Sequence of Cyclin-dependent kinase 4/cyclin D1 (P11802 whole entry): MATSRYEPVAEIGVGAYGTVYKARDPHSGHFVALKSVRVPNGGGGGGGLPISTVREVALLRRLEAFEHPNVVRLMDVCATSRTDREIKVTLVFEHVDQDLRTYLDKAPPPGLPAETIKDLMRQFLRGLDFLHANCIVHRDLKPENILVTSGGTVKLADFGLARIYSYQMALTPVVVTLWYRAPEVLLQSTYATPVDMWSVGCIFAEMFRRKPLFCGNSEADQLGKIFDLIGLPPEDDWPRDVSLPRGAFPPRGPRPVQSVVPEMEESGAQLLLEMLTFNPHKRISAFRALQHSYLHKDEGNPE
Sequence of Cyclin-dependent kinase 4/cyclin D1 (P24385 whole entry, further chain): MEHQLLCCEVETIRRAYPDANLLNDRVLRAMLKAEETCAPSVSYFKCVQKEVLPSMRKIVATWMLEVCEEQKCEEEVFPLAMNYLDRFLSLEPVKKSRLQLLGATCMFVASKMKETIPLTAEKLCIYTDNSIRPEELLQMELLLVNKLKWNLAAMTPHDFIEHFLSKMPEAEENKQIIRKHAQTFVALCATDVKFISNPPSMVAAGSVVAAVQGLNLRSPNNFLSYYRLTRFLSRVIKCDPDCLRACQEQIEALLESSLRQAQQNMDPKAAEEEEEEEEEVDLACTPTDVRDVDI
Sequence of Tyrosine-protein kinase ABL1 (P00519 whole entry): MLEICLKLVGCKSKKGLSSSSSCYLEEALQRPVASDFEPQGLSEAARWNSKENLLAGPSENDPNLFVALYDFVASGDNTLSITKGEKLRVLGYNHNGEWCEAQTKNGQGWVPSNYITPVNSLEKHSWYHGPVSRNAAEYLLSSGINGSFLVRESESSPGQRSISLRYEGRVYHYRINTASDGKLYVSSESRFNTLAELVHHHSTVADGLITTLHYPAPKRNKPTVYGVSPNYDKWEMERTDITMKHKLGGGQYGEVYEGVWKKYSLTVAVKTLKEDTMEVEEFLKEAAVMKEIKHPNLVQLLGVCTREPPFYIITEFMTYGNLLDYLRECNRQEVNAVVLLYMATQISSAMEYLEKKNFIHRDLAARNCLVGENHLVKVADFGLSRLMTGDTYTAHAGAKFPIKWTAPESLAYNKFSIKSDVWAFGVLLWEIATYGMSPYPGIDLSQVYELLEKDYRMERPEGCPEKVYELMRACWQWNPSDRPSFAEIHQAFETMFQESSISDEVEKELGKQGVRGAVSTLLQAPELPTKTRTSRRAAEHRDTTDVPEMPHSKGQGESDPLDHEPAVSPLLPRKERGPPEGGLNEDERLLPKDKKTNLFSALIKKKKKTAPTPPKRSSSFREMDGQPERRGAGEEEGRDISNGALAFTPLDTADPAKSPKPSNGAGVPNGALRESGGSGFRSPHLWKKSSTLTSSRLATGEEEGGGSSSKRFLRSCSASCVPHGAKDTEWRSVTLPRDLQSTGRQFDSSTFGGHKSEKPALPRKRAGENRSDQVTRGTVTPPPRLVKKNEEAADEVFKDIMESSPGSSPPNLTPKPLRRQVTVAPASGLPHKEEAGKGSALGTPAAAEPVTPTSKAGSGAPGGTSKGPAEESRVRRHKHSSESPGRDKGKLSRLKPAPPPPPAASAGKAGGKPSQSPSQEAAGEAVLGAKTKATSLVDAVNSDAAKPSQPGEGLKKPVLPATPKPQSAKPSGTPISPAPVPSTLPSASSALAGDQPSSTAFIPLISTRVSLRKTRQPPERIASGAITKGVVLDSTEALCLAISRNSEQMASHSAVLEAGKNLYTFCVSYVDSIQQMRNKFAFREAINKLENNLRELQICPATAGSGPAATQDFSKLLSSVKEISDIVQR

| SMILES | pIC50 [1] | pIC50 [2] | further results |
| --- | --- | --- | --- |
| CCc1[nH]nc2c1C(=O)c1c(NC(=O)CN3CCC(C(N)=O)CC3)cccc1-2 | < 6.89 | < 5.59 | – |
| NC(=O)Nc1cccc2c1C(=O)c1c-2n[nH]c1C1CCCCC1 | 6.85 | < 6.09 | – |
| CC(=O)Nc1cccc2c1C(=O)c1c-2n[nH]c1-c1ccc(N2CCOCC2)cc1 | 6.43 | 6.07 | – |
| CN1CCN(CC(=O)Nc2cccc3c2C(=O)c2c-3n[nH]c2-c2ccc(N3CCOCC3)cc2)CC1 | 7.38 | 6.72 | – |
| NC(=O)C1CCN(CC(=O)Nc2cccc3c2C(=O)c2c-3n[nH]c2C2CCCCC2)CC1 | 7.44 | < 6.24 | – |
| CCc1[nH]nc2c1C(=O)c1c(NC(N)=O)cccc1-2 | 6.54 | < 5.70 | – |
| CCOC(=O)c1ccc(-c2[nH]nc3c2C(=O)c2c(NC(N)=O)cccc2-3)s1 | 6.89 | 6.52 | – |
| NC(=O)Nc1cccc2c1C(=O)c1c-2n[nH]c1C1CC1 | 6.85 | 5.85 | – |
| CC(C)c1[nH]nc2c1C(=O)c1c(NC(N)=O)cccc1-2 | 7.08 | < 5.72 | – |
| O=C(CN1CCC(O)CC1)Nc1cccc2c1C(=O)c1c-2n[nH]c1-c1ccc(N2CCOCC2)cc1 | 7.07 | 6.96 | – |
| CN(C)c1ccc(-c2[nH]nc3c2C(=O)c2c(NC(=O)CN4CCC(CN)CC4)cccc2-3)cc1 | 7.82 | 8.15 | pIC50 (HCT-116): 7.13 |
| O=C(CN1CCOCC1)Nc1cccc2c1C(=O)c1c-2n[nH]c1-c1ccc(N2CCOCC2)cc1 | 7.43 | 6.92 | – |
| CC(C)c1[nH]nc2c1C(=O)c1c(NC(=O)CN3CCC(CN)CC3)cccc1-2 | 7.32 | 6.47 | – |
| CC(=O)Nc1cccc2c1C(=O)c1c-2n[nH]c1-c1ccc(N2CCCCC2)cc1 | 6.05 | 6.17 | – |
| NC(=O)C1CCN(CC(=O)Nc2cccc3c2C(=O)c2c-3n[nH]c2C2CC2)CC1 | 7.59 | < 7.00 | pIC50 (HCT-116): 6.92 |
| COc1ccc(-c2[nH]nc3c2C(=O)c2c(NC(=O)CN4CCC(CN)CC4)cccc2-3)cc1 | 7.85 | 7.89 | – |
| CN(C)c1ccc(-c2[nH]nc3c2C(=O)c2c(NC(=O)CN4CCOCC4)cccc2-3)cc1 | 7.44 | 6.96 | – |
| CCc1[nH]nc2c1C(=O)c1c(NC(=O)CN3CCC(CN)CC3)cccc1-2 | 6.62 | 5.89 | – |
| CC(=O)Nc1cccc2c1C(=O)c1c-2n[nH]c1-c1ccc(Oc2ccccc2)cc1 | < 5.60 | < 5.60 | – |
| NCC1CCN(CC(=O)Nc2cccc3c2C(=O)c2c-3n[nH]c2C2CC2)CC1 | 7.26 | 6.37 | – |
| NCC1CCN(CC(=O)Nc2cccc3c2C(=O)c2c-3n[nH]c2C2CCCCC2)CC1 | – | 6.44 | – |
| NCC1CCN(CC(=O)Nc2cccc3c2C(=O)c2c-3n[nH]c2-c2ccc(N3CCOCC3)cc2)CC1 | 7.59 | 7.74 | pIC50 (HCT-116): 6.96 |
| CN1CCN(CC(=O)Nc2cccc3c2C(=O)c2c-3n[nH]c2-c2ccc(N(C)C)cc2)CC1 | 7.54 | 7.26 | – |
| CN(C)c1ccc(-c2[nH]nc3c2C(=O)c2c(NC(=O)CN4CCC(O)CC4)cccc2-3)cc1 | 7.48 | 7.30 | – |
| CC(C)c1n[nH]c2c1C(=O)c1c(NC(=O)CN3CCC(C(N)=O)CC3)cccc1-2 | 7.68 | < 5.89 | pIC50 (HCT-116): 6.54 |
| CC(=O)Nc1cccc2c1C(=O)c1c-2n[nH]c1C1CCCCC1 | 5.96 | < 5.49 | – |

Further lines, with some results ahead:

| pIC50 [1] | pIC50 [2] | SMILES | further results |
| --- | --- | --- | --- |
| < 6.40 | < 6.24 | CCOc1ccc(-c2[nH]nc3c2C(=O)c2c(NC(C)=O)cccc2-3)cc1 | – |
| 6.28 | 5.64 | CC(=O)Nc1cccc2c1C(=O)c1c-2n[nH]c1-c1ccc(O)cc1 | – |
| < 5.46 | < 5.46 | CC(=O)Nc1cccc2c1C(=O)c1c-2n[nH]c1CC(C)C | – |
| 7.96 | 6.82 | NC(=O)Nc1cccc2c1C(=O)c1c-2n[nH]c1-c1cccs1 | pIC50 (HCT-116): 7.39 |
| 7.77 | 6.46 | Cc1ccsc1-c1[nH]nc2c1C(=O)c1c(NC(N)=O)cccc1-2 | pIC50 (HCT-116): 6.85 |
| < 5.77 | < 5.46 | CC(=O)Nc1cccc2c1C(=O)c1c(-c3ccco3)n[nH]c1-2 | – |
| < 6.25 | < 5.55 | CCCCc1ccc(-c2[nH]nc3c2C(=O)c2c(NC(C)=O)cccc2-3)cc1 | – |
| 6.32 | < 5.43 | CC(=O)Nc1cccc2c1C(=O)c1c-2n[nH]c1C1CC1 | – |
| 7.89 | 7.28 | Cc1ccc(-c2[nH]nc3c2C(=O)c2c(NC(N)=O)cccc2-3)s1 | pIC50 (HCT-116): 7.54 |
| 6.01 | < 5.46 | CC(=O)Nc1cccc2c1C(=O)c1c-2n[nH]c1C(C)(C)C | – |
| < 5.59 | < 5.59 | CC(=O)Nc1cccc2c1C(=O)c1c-2n[nH]c1-c1cc(Cl)sc1Cl | – |
| 6.59 | < 5.51 | CC(=O)Nc1cccc2c1C(=O)c1c-2n[nH]c1-c1sccc1C | – |
| 6.74 | 5.35 | CC(=O)Nc1cccc2c1C(=O)c1c-2n[nH]c1-c1cccs1 | – |
| 5.82 | < 5.41 | CCc1[nH]nc2c1C(=O)c1c(NC(C)=O)cccc1-2 | – |
| 7.21 | < 5.82 | Cc1cc(-c2[nH]nc3c2C(=O)c2c(NC(N)=O)cccc2-3)c(C)s1 | – |
| 8.05 | 7.17 | NC(=O)Nc1cccc2c1C(=O)c1c-2n[nH]c1-c1ccsc1 | pIC50 (HCT-116): 6.44 |

| pIC50 [1] | pIC50 [2] | SMILES | further results |
| --- | --- | --- | --- |
| 6.80 | 6.31 | CC(=O)Nc1cccc2c1C(=O)c1c(-c3ccc(C)cc3)n[nH]c1-2 | – |
| 7.89 | 7.24 | NC(=O)Nc1cccc2c1C(=O)c1c(-c3csc(Cl)c3)n[nH]c1-2 | pIC50 (MIA PaCa-2): 6.59; pIC50 (B16): 6.70; IC50 (Protein kinase C (PKC)): > 58000 nM; IC50 [3]: > 58000 nM; pIC50 (PC-3): 6.16; pIC50 [4]: < 4.22; pEC50 (AG1523): < 4.54; pIC50 [5]: 7.36; pIC50 (HT-29): < 5.54; pIC50 (NCI-H460): 6.62; pIC50 (HCT-116): 6.89; pIC50 (HT-1080): 6.31 |
| 6.62 | 6.08 | CC(=O)Nc1cccc2c1C(=O)c1c(-c3ccccc3)n[nH]c1-2 | – |
| 4.96 | < 5.38 | CC(=O)Nc1cccc2c1C(=O)c1c-2n[nH]c1C | – |
| 7.12 | 5.89 | CC(=O)Nc1cccc2c1C(=O)c1c-2n[nH]c1-c1ccncc1 | – |
| 6.49 | 6.51 | CC(=O)Nc1cccc2c1C(=O)c1c-2n[nH]c1-c1ccc(N(C)C)cc1 | – |
| 6.31 | 5.72 | CCCc1ccc(-c2[nH]nc3c2C(=O)c2c(NC(C)=O)cccc2-3)cc1 | – |
| < 5.43 | < 5.43 | CCCc1[nH]nc2c1C(=O)c1c(NC(C)=O)cccc1-2 | – |
| 7.59 | 6.89 | Cn1ccc(-c2[nH]nc3c2C(=O)c2c(NC(N)=O)cccc2-3)c1 | pIC50 (HCT-116): 7.19 |
| 6.08 | < 5.43 | CC(=O)Nc1cccc2c1C(=O)c1c-2n[nH]c1C(C)C | – |
| 6.55 | 6.19 | CCc1ccc(-c2[nH]nc3c2C(=O)c2c(NC(C)=O)cccc2-3)cc1 | – |
| < 5.46 | < 5.46 | CCCCc1[nH]nc2c1C(=O)c1c(NC(C)=O)cccc1-2 | – |
| 7.07 | 6.08 | NC(=O)Nc1cccc2c1C(=O)c1c-2n[nH]c1-c1ccco1 | – |
| 6.92 | 6.47 | CSc1ccc(-c2[nH]nc3c2C(=O)c2c(NC(C)=O)cccc2-3)cc1 | – |
| 6.11 | < 5.80 | CC(=O)Nc1cccc2c1C(=O)c1c-2n[nH]c1-c1cccnc1 | – |
